In ChEMBL document CHEMBL2062435, “Synthesis and in vitro antibacterial activity of gemifloxacin derivatives containing a substituted benzyloxime moiety” (2012):

What was measured:
Type in all cases: functional
[1] = system: Enterococcus faecium; test: Antimicrobial activity against Enterococcus faecium 10-5 after 18-24 hrs by two-fold serial dilution method
Outline: (§1)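 Agar-medium twofold serial dilution against Gram-positive and Gram-negative strains; MIC taken as the lowest compound concentration giving complete inhibition of bacterial growth after incubation at 35 °C for 18-24 h.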

[2] = system: Streptococcus pneumoniae; test: Antimicrobial activity against extended spectrum beta-lactamases-producing Streptococcus pneumoniae 10-1 after 18-24 hrs by two-fold serial dilution method; outline: as §1
[3] = system: Klebsiella pneumoniae; test: Antimicrobial activity against extended spectrum beta-lactamases-producing Klebsiella pneumoniae 10-2 after 18-24 hrs by two-fold serial dilution method; outline: as §1
[4] = system: Staphylococcus aureus; test: Antimicrobial activity against Staphylococcus aureus ATCC […] after 18-24 hrs by two-fold serial dilution method; outline: as §1
[5] = system: Staphylococcus aureus; test: Antimicrobial activity against extended spectrum beta-lactamases-producing methicillin-sensitive Staphylococcus aureus 10-14 after 18-24 hrs by two-fold serial dilution method; outline: as §1
[6] = system: Escherichia coli; test: Antimicrobial activity against Escherichia coli ATCC 25922 after 18-24 hrs by two-fold serial dilution method; outline: as §1
[7] = system: Staphylococcus epidermidis; test: Antimicrobial activity against extended spectrum beta-lactamases-producing methicillin-resistant Staphylococcus epidermidis 10-10 after 18-24 hrs by two-fold serial dilution method
Outline: (§2)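 Agar twofold serial dilution MIC against clinical isolates. MIC was taken as the lowest concentration giving complete inhibition of bacterial growth after incubation at 35 °C for 18-24 h.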

[8] = system: Pseudomonas aeruginosa; test: Antimicrobial activity against Pseudomonas aeruginosa 10-12 after 18-24 hrs by two-fold serial dilution method; outline: as §1
[9] = system: Staphylococcus aureus; test: Antimicrobial activity against extended spectrum beta-lactamases-producing methicillin-resistant Staphylococcus aureus 10-11 after 18-24 hrs by two-fold serial dilution method; outline: as §2
[10] = system: Escherichia coli; test: Antimicrobial activity against extended spectrum beta-lactamases-producing Escherichia coli 10-4 after 18-24 hrs by two-fold serial dilution method; outline: as §1
[11] = system: Enterococcus faecalis; test: Antimicrobial activity against Enterococcus faecalis 10-5 after 18-24 hrs by two-fold serial dilution method; outline: as §1
[12] = system: Enterococcus faecalis; test: Antimicrobial activity against Enterococcus faecalis 10-6 after 18-24 hrs by two-fold serial dilution method; outline: as §1
[13] = system: Klebsiella pneumoniae; test: Antimicrobial activity against extended spectrum beta-lactamases-producing Klebsiella pneumoniae 10-1 after 18-24 hrs by two-fold serial dilution method; outline: as §1
[14] = system: Klebsiella pneumoniae; test: Antimicrobial activity against Klebsiella pneumoniae 10-2 after 18-24 hrs by two-fold serial dilution method; outline: as §1
[15] = system: Pseudomonas aeruginosa; test: Antimicrobial activity against extended spectrum beta-lactamases-producing Pseudomonas aeruginosa 10-5 after 18-24 hrs by two-fold serial dilution method; outline: as §1
[16] = system: Klebsiella pneumoniae; test: Antimicrobial activity against Klebsiella pneumoniae 10-3 after 18-24 hrs by two-fold serial dilution method; outline: as §1
[17] = system: Escherichia coli; test: Antimicrobial activity against Escherichia coli 10-3 after 18-24 hrs by two-fold serial dilution method; outline: as §1
[18] = system: Escherichia coli; test: Antimicrobial activity against extended spectrum beta-lactamases-producing Escherichia coli 10-2 after 18-24 hrs by two-fold serial dilution method; outline: as §1
[19] = system: Staphylococcus epidermidis; test: Antimicrobial activity against extended spectrum beta-lactamases-producing methicillin-sensitive Staphylococcus epidermidis 10-13 after 18-24 hrs by two-fold serial dilution method; outline: as §1
[20] = system: Staphylococcus epidermidis; test: Antimicrobial activity against extended spectrum beta-lactamases-producing methicillin-resistant Staphylococcus epidermidis 10-13 after 18-24 hrs by two-fold serial dilution method; outline: as §2
[21] = system: Klebsiella pneumoniae; test: Antimicrobial activity against extended spectrum beta-lactamases-producing Klebsiella pneumoniae 10-3 after 18-24 hrs by two-fold serial dilution method; outline: as §1
[22] = system: Staphylococcus aureus; test: Antimicrobial activity against extended spectrum beta-lactamases-producing methicillin-sensitive Staphylococcus aureus 10-13 after 18-24 hrs by two-fold serial dilution method; outline: as §1
[23] = system: Escherichia coli; test: Antimicrobial activity against extended spectrum beta-lactamases-producing Escherichia coli 10-3 after 18-24 hrs by two-fold serial dilution method; outline: as §1
[24] = system: Streptococcus pneumoniae; test: Antimicrobial activity against extended spectrum beta-lactamases-producing Streptococcus pneumoniae 10-4 after 18-24 hrs by two-fold serial dilution method; outline: as §1
[25] = system: Enterococcus faecium; test: Antimicrobial activity against Enterococcus faecium 10-9 after 18-24 hrs by two-fold serial dilution method; outline: as §1
[26] = system: Staphylococcus aureus; test: Antimicrobial activity against extended spectrum beta-lactamases-producing methicillin-resistant Staphylococcus aureus 10-15 after 18-24 hrs by two-fold serial dilution method; outline: as §2
[27] = system: Klebsiella pneumoniae; test: Antimicrobial activity against Klebsiella pneumoniae 10-4 after 18-24 hrs by two-fold serial dilution method; outline: as §1
[28] = system: Escherichia coli; test: Antimicrobial activity against Escherichia coli 10-1 after 18-24 hrs by two-fold serial dilution method; outline: as §1
[29] = system: Staphylococcus epidermidis; test: Antimicrobial activity against extended spectrum beta-lactamases-producing methicillin-sensitive Staphylococcus epidermidis 10-11 after 18-24 hrs by two-fold serial dilution method; outline: as §1
[30] = system: Pseudomonas aeruginosa; test: Antimicrobial activity against extended spectrum beta-lactamases-producing Pseudomonas aeruginosa 10-20 after 18-24 hrs by two-fold serial dilution method; outline: as §1
[31] = system: Pseudomonas aeruginosa; test: Antimicrobial activity against extended spectrum beta-lactamases-producing Pseudomonas aeruginosa 10-15 after 18-24 hrs by two-fold serial dilution method; outline: as §1
[32] = system: Pseudomonas aeruginosa; test: Antimicrobial activity against extended spectrum beta-lactamases-producing Pseudomonas aeruginosa 10-18 after 18-24 hrs by two-fold serial dilution method; outline: as §1
[33] = system: Enterococcus faecalis; test: Antimicrobial activity against Enterococcus faecalis 10-7 after 18-24 hrs by two-fold serial dilution method; outline: as §1
[34] = system: Staphylococcus epidermidis; test: Antimicrobial activity against extended spectrum beta-lactamases-producing methicillin-sensitive Staphylococcus epidermidis 10-15 after 18-24 hrs by two-fold serial dilution method; outline: as §1
[35] = system: Escherichia coli; test: Antimicrobial activity against Escherichia coli 10-2 after 18-24 hrs by two-fold serial dilution method; outline: as §1
[36] = system: Pseudomonas aeruginosa; test: Antimicrobial activity against extended spectrum beta-lactamases-producing Pseudomonas aeruginosa 10-9 after 18-24 hrs by two-fold serial dilution method; outline: as §1

Compound	MIC [1] [mg/L]	MIC [2] [mg/L]	MIC [3] [mg/L]	MIC [4] [mg/L]	MIC [5] [mg/L]	MIC [6] [mg/L]	MIC [7] [mg/L]	MIC [8] [mg/L]	MIC [9] [mg/L]	MIC [10] [mg/L]	MIC [11] [mg/L]	MIC [12] [mg/L]	MIC [13] [mg/L]	MIC [14] [mg/L]	MIC [15] [mg/L]	MIC [16] [mg/L]	MIC [17] [mg/L]	MIC [18] [mg/L]	MIC [19] [mg/L]	MIC [20] [mg/L]	further results
COc1cc(Br)c(CO/N=C2\CN(c3nc4c(cc3F)c(=O)c(C(=O)O)cn4C3CC3)CC2CN)cc1OC.CS(=O)(=O)O (racemic)	64	1	> 128	< 0.008	0.5	0.5	0.5	> 128	> 128	> 128	1	4	> 128	> 128	> 128	> 128	> 128	> 128	0.03	0.25	MIC [21]: > 128 mg/L; MIC [22]: 0.03 mg/L; MIC [23]: > 128 mg/L; MIC [24]: 0.125 mg/L; MIC [25]: 64 mg/L; MIC [26]: 0.125 mg/L; MIC [27]: > 128 mg/L; MIC [28]: > 128 mg/L; MIC [29]: 0.5 mg/L; MIC [30]: > 128 mg/L; MIC [31]: > 128 mg/L; MIC [32]: > 128 mg/L; MIC [33]: 2 mg/L; MIC [34]: 2 mg/L; MIC [35]: > 128 mg/L; MIC [36]: > 128 mg/L
COc1ccc(CO/N=C2\CN(c3nc4c(cc3F)c(=O)c(C(=O)O)cn4C3CC3)CC2CN)c(Cl)c1OC.CS(=O)(=O)O (racemic)	4	0.5	> 128	0.008	0.015	0.25	0.5	16	1	4	0.25	4	> 128	> 128	16	8	16	> 128	0.03	0.5	MIC [21]: > 128 mg/L; MIC [22]: 0.015 mg/L; MIC [23]: > 128 mg/L; MIC [24]: 0.06 mg/L; MIC [25]: 4 mg/L; MIC [26]: 0.25 mg/L; MIC [27]: > 128 mg/L; MIC [28]: > 128 mg/L; MIC [29]: 0.25 mg/L; MIC [30]: 16 mg/L; MIC [31]: 32 mg/L; MIC [32]: 16 mg/L; MIC [33]: 2 mg/L; MIC [34]: 1 mg/L; MIC [35]: 32 mg/L; MIC [36]: 8 mg/L
COc1cccc(OC)c1CO/N=C1\CN(c2nc3c(cc2F)c(=O)c(C(=O)O)cn3C2CC2)CC1CN.CS(=O)(=O)O (racemic)	8	0.125	64	0.03	0.125	0.25	0.25	4	1	4	0.5	2	64	> 128	4	8	8	> 128	2	0.25	MIC [21]: > 128 mg/L; MIC [22]: 0.125 mg/L; MIC [23]: 16 mg/L; MIC [24]: 0.25 mg/L; MIC [25]: 8 mg/L; MIC [26]: 0.5 mg/L; MIC [27]: > 128 mg/L; MIC [28]: > 128 mg/L; MIC [29]: 0.125 mg/L; MIC [30]: 2 mg/L; MIC [31]: 4 mg/L; MIC [32]: 8 mg/L; MIC [33]: 1 mg/L; MIC [34]: 0.5 mg/L; MIC [35]: 8 mg/L; MIC [36]: 4 mg/L
